Measurements: ChEMBL document CHEMBL1154602, “Toward a rational design of multitarget-directed antioxidants: merging memoquin and lipoic acid molecular frameworks” (J Med Chem, 2009)
One block for each compound: values may come before it. The source made the active and inactive calls. The rule behind the calls is not given here.

How the values were obtained:
Acetylcholinesterase = Acetylcholinesterase (Homo sapiens, UniProt P22303); assay: Inhibition of human recombinant AChE by Ellman's method
How it was run: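 Human recombinant AChE. IC50 is the inhibitor concentration that decreases enzyme activity by 50%. Values are the mean of two independent measurements, each run in triplicate, with SEM.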

T67 [1] = assay: Antioxidant activity in human T67 cells assessed as inhibition of tert-butyl hydroperoxide-induced ROS production at 10 uM after 24 hrs by fluorescence assay in presence of 2.5 uM sulforaphane treated for 24 hrs before compound addition; type: functional, cell-based
How it was run: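 T67 cells pretreated with 2.5 μM sulforaphane to raise NQO1 activity; ROS formation induced by t-BuOOH; oxidized form tested at 10 μM; significance set at p ≤ 0.05 versus t-BuOOH + sulforaphane-treated cells.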

Cholinesterase = Cholinesterase (Homo sapiens, UniProt P06276); assay: Inhibition of human recombinant BChE by Ellman's method
[2] = Inhibition of amyloid beta (1 to 42) self-aggregation assessed as amyloid fibril formation at 10 uM by thioflavin-T based fluorometric assay
How it was run: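 Self-induced Aβ(1-42) aggregation at 50 μM, test compound at 10 μM; percent inhibition reported with SEM.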

Bos taurus [3] = species on record: Bos taurus; assay: Antioxidant activity in bovine heart submitochondrial particles assessed as inhibition of antimycin A-induced ROS production at 10 uM by fluorescence assay; type: functional
How it was run: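 Submitochondrial particles given NADH; ROS production triggered by antimycin A addition. Quinone (oxidized) form tested at 10 μM.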

Bos taurus [4] = species on record: Bos taurus; assay: Antioxidant activity in bovine heart submitochondrial particles assessed as inhibition of antimycin A-induced ROS production at 10 uM pretreated for 30 mins with human NQO1 by fluorescence assay; type: functional
How it was run: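 Submitochondrial particles given NADH; ROS production triggered by antimycin A. Compound first reduced by 30 min preincubation with purified human NQO1 using NADH as substrate, reaction then stopped with 10 μM dicumarol; tested at 10 μM.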

T67 [5] = assay: Antioxidant activity in human T67 cells assessed as inhibition of tert-butyl hydroperoxide-induced ROS production at 10 uM after 24 hrs by fluorescence assay; type: functional, cell-based
How it was run: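 T67 cells without sulforaphane pretreatment; ROS formation induced by t-BuOOH; oxidized form tested at 10 μM; significance set at p ≤ 0.05 versus t-BuOOH-treated cells.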

Sequence of Cholinesterase (P06276 whole entry): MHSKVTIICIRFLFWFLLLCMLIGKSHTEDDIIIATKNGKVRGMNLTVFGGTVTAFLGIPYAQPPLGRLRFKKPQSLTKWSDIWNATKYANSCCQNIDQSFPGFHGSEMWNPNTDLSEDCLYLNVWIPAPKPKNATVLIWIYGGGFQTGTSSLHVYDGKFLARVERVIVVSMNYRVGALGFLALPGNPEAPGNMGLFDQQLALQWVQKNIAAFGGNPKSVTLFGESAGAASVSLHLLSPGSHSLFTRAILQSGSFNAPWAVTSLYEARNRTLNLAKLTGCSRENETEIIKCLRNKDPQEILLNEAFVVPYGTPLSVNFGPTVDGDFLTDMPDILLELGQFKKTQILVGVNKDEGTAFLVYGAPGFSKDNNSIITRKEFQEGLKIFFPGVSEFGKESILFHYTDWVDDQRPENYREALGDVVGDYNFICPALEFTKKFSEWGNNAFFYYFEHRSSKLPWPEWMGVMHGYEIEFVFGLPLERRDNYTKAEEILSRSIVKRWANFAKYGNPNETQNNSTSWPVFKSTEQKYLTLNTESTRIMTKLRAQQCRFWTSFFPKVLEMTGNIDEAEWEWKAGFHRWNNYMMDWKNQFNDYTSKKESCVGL
Sequence of Acetylcholinesterase (P22303 whole entry): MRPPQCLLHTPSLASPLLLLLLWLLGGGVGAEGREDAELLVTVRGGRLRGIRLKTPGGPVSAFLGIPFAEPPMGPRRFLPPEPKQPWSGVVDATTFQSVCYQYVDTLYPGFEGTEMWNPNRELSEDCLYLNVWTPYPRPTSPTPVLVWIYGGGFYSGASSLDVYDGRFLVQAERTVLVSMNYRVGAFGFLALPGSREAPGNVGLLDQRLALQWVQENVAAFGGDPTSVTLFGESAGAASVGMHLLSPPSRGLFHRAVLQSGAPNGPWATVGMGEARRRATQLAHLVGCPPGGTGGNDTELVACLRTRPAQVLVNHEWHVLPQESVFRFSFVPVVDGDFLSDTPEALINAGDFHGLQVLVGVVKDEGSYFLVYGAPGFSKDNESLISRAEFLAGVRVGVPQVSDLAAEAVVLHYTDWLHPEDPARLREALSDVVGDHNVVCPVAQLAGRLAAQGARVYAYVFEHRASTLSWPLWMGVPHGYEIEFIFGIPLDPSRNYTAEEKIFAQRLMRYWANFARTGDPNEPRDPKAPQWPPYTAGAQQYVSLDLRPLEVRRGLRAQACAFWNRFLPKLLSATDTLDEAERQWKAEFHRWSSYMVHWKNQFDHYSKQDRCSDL

SMILES: CCN(CCCCCCNC1=CC(=O)C(NCCCCCCN(CC)Cc2ccccc2OC)=CC1=O)Cc1ccccc1OC [MEMOQUIN]
- IC50 (Acetylcholinesterase): 1.5 nM

SMILES: CCN(CCCCCCNC1=CC(=O)C(NCCCNC(=O)CCCCC2CCSS2)=CC1=O)Cc1ccccc1OC (stereo unspecified)
- Activity (T67 [1]): Active
- IC50 (Acetylcholinesterase): 150 nM
- IC50 (Cholinesterase): 21 µM
- inhibition [2]: 34.4%
- Activity (Bos taurus [3]): Active
- Activity (Bos taurus [4]): Active
- Activity (T67 [5]): Active

- inhibition [2]: < 10%
SMILES: O=C(CCCCC1CCSS1)NCCCNc1c2c(nc3cc(Cl)ccc13)CCCC2 (stereo unspecified)
- Activity (T67 [1]): inactive

SMILES: CCN(CCCNC1=CC(=O)C(NCCCNC(=O)CCCCC2CCSS2)=CC1=O)Cc1ccccc1OC (stereo unspecified)
- Activity (T67 [1]): Active
- IC50 (Acetylcholinesterase): 190 nM
- IC50 (Cholinesterase): 212 µM
- inhibition [2]: 19.2%
- Activity (Bos taurus [3]): Active
- Activity (Bos taurus [4]): Active
- Activity (T67 [5]): Active

SMILES: CCN(CCCCCCNC1=CC(=O)C(NCCCCCCNC(=O)CCCCC2CCSS2)=CC1=O)Cc1ccccc1OC (stereo unspecified)
- Activity (T67 [1]): Active
- IC50 (Acetylcholinesterase): 100 nM
- IC50 (Cholinesterase): 4.99 µM
- inhibition [2]: 45.4%
- Activity (Bos taurus [3]): Active
- Activity (Bos taurus [4]): Active
- Activity (T67 [5]): Active

SMILES: CCN(CCCNC1=CC(=O)C(NCCCCCCNC(=O)CCCCC2CCSS2)=CC1=O)Cc1ccccc1OC (stereo unspecified)
- Activity (T67 [1]): Active
- IC50 (Acetylcholinesterase): 160 nM
- IC50 (Cholinesterase): 11.1 µM
- inhibition [2]: 31.8%
- Activity (Bos taurus [3]): Active
- Activity (Bos taurus [4]): Active
- Activity (T67 [5]): Active
